An excerpt weighted towards active compounds, which were near 1.5% of everything screened.
NR2E3 ag-1: activates human photoreceptor nuclear receptor NR2E3; GST-NR2E3/biotin-RetCOR TR-FRET, 1536-well; AID 2300; 0.12% of 320,000 active; inhibition of corepressor binding, % at 4.78 µM; Q9Y5X4;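 active = percent inhibition above the cutoff of mean plus 3 SD of all tested compounds, set per screening campaign, cut at about 20% in these data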
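Material: NR2E3–RetCOR corepressor complex | Quantity: 1.35 nM GST-tagged NR2E3 final | Schedule: 5 h at 4 °C | Replication: Singlicate compound wells | Reagent: RetCOR corepressor, biotinylated, 7 nM | Controls: Biotin wells as high control, 0.6% DMSO wells as low control | Signal: TR-FRET, Eu(K)-anti-GST donor, streptavidin-D2 acceptor, ex 340, em 617/671 nm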
PG9 Ab binder: binds the HIV-1 gp120 antibody PG9. inhibition, % at 6.7 µM. 0.43% of 360,000 active. TR-FRET gp120-PG9 antibody binding; in the data active = inhibition above about 8.5%
NR1D1 modulator: modulators of human Rev-erb alpha DNA binding | P20393 | Rev-erbα–FITC-DNA binding, fluorescence polarization, 90 min | activity, % at 10 µM | 0.79% of 370,000 active;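 active = activity above about 14%, limit read from the data; passing the limit was not always enough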
Target sequence (P20393 whole entry, looked up): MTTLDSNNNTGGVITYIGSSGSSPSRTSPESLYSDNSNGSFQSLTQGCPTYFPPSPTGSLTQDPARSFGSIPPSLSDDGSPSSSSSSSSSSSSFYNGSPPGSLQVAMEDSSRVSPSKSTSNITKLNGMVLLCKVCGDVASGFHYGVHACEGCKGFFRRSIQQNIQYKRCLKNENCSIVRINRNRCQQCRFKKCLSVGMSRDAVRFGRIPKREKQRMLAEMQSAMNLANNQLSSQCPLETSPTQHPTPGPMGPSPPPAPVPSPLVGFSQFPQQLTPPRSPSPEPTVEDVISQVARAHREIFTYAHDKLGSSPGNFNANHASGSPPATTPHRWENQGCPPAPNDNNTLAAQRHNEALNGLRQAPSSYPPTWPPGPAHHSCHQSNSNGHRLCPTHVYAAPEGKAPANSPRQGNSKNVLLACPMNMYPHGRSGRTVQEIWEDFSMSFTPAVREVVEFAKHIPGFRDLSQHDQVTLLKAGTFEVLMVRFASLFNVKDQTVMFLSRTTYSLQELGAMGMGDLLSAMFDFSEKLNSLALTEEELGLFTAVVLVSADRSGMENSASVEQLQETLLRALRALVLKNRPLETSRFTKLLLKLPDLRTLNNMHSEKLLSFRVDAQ
NR2E3 ag-2: human photoreceptor-specific nuclear receptor agonism | Q9Y5X4 | CHO-S Gal4-NCOR/VP16-NR2E3 two-hybrid, luciferase | inhibition of corepressor binding, % at 3.98 µM | 0.35% of 360,000 active | AID 602229;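 active = inhibition above the mean of all tested compounds plus 3 SD, cut at about 70% in these data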;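 also: higher means lower luciferase signal from less NR2E3 corepressor binding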
PG9 binder conf: PG9 antibody binding, confirmed; shares compounds with PG9 Ab binder; inhibition, % at 6.7 µM; 90% of 1,500 active; TR-FRET PG9 antibody binding, biochemical; in the data active = inhibition above about 9%
PGV04 counter: PGV04 control antibody binding, counter-screen | 95% of 1,500 active | inhibition, % at 6.7 µM | shares compounds with PG9 Ab binder | AID 651604 | TR-FRET PGV04 antibody-gp120 binding, biochemical; in the data active = inhibition above about 9.5%
Numbers stand for hits.

`COc1cccc(C2/C(=C(\O)c3ccc4c(c3)OCCO4)C(=O)C(=O)N2CC2CCCO2)c1` (stereo not given) gave PG9 Ab binder 9.2, NR1D1 modulator inactive, NR2E3 ag-2 inactive, PG9 binder conf 16 and PGV04 counter 20.
O=C1Cc2c([nH]c3ccc(Br)cc23)-c2ccccc2N1 was read as PG9 Ab binder 11, NR1D1 modulator inactive, NR2E3 ag-2 inactive, PG9 binder conf 16 and PGV04 counter 22.
CC1(C)Cc2c(c(-c3ccccc3)nc3[nH][nH]c(=O)c23)CO1 was read as NR2E3 ag-1 inactive, PG9 Ab binder inactive, NR1D1 modulator inactive and NR2E3 ag-2 inactive.
`CC(=O)OC1CC(C)(C)N(OC(=O)c2ccc(N)cc2)C(C)(C)C1` gave NR2E3 ag-1 inactive, PG9 Ab binder 29, NR1D1 modulator inactive, NR2E3 ag-2 inactive, PG9 binder conf 32 and PGV04 counter 43.
Screening CCOC(=O)[C@@]12CCCC3=C1N(CCC3)C(=O)[C@H]2CC(=O)NCC1CCCCC1 returned NR1D1 modulator inactive.
O=C1[C@@H](C2CC2)[C@@H]2c3ccccc3C=NN2[C@@H]2c3ccccc3C=NN12 was read as NR1D1 modulator inactive.
Brc1ccc2[nH]c3c(N4CCc5ccccc5C4)ncnc3c2c1 was read as NR2E3 ag-1 inactive.
`CC(=O)c1cccc(NC(=O)CSc2nnc(-c3ccc(S(=O)(=O)N4CCCC4)cc3)o2)c1` gave NR2E3 ag-1 inactive, PG9 Ab binder 31, NR1D1 modulator inactive, NR2E3 ag-2 inactive, PG9 binder conf 37 and PGV04 counter 46.
CCCC[n+]1ccn(-c2nc3ccccc3nc2[N-]S(=O)(=O)c2ccc(Cl)cc2)c1 was read as NR2E3 ag-1 inactive, PG9 Ab binder 17, NR1D1 modulator inactive, NR2E3 ag-2 inactive, PG9 binder conf 28 and PGV04 counter 34.
Screening COc1ccc(-c2cc(C(=O)c3c(N)n(C)c(=O)n(C)c3=O)c3ccccc3n2)cc1 returned NR2E3 ag-1 inactive, PG9 Ab binder inactive, NR1D1 modulator inactive and NR2E3 ag-2 inactive.
`COc1cccc(C(=O)N=c2sc3cc(S(C)(=O)=O)ccc3n2C)c1` gave NR2E3 ag-1 inactive, PG9 Ab binder 39, NR1D1 modulator inactive, NR2E3 ag-2 inactive, PG9 binder conf 46 and PGV04 counter 60.
Screening CCCCn1nnc(NC(=O)c2sc3cc(Cl)ccc3c2Cl)n1 returned NR2E3 ag-1 inactive, PG9 Ab binder 14, NR1D1 modulator inactive, NR2E3 ag-2 inactive, PG9 binder conf 26 and PGV04 counter 36.
Cc1ccc(-n2c(SCC(=O)Nc3ccc(Oc4ccccc4)cc3)nnc2-c2ccco2)cc1 was read as NR1D1 modulator inactive.
Screening COc1ccccc1-c1noc(-c2cccnc2)n1 returned NR2E3 ag-1 inactive, PG9 Ab binder inactive, NR1D1 modulator inactive and NR2E3 ag-2 inactive.
`CCOc1ccc(NC(=O)c2ccc3c(SCC(=O)O)c4c(nc3c2)CCCC4)cc1` gave NR2E3 ag-1 inactive, PG9 Ab binder inactive, NR1D1 modulator inactive and NR2E3 ag-2 inactive.
`Cc1ccc(C(=O)C2=C(O)C(=O)N(CCCN3CCOCC3)C23C(=O)N(C)c2ccccc23)o1` (stereo not given) gave NR2E3 ag-1 inactive, PG9 Ab binder 9.1, NR1D1 modulator inactive, NR2E3 ag-2 inactive, PG9 binder conf 19 and PGV04 counter 23.
Screening O=C1c2cc([N+](=O)[O-])ccc2-c2cc(Cl)c(NC(=O)C(F)(F)F)cc21 returned PG9 Ab binder inactive, NR1D1 modulator inactive and NR2E3 ag-2 inactive.
Cc1ccc(OCC(=O)NC(=S)Nc2ccc3c4c(cccc24)CC3)cc1 was read as NR2E3 ag-1 inactive, PG9 Ab binder inactive, NR1D1 modulator inactive and NR2E3 ag-2 inactive.
C=CCOc1cccc(C2/C(=C(\O)c3ccc4c(c3)OCCO4)C(=O)C(=O)N2CCN2CCOCC2)c1 (stereo not given) was read as NR2E3 ag-1 inactive, PG9 Ab binder 9.3, NR1D1 modulator inactive, NR2E3 ag-2 inactive, PG9 binder conf 16 and PGV04 counter 21.
Screening Cc1nc2ccc(S(=O)(=O)NCC(=O)NCc3ccc(F)cc3)cc2s1 returned NR1D1 modulator inactive.
CC(C)C[C@H]1COc2cccc(F)c2S(=O)(=O)N1Cc1cn(CC2CCCCC2)nn1 was read as NR1D1 modulator inactive.
Screening CCOc1ccc(CC(=O)Nc2c(C(=O)Nc3ccccc3)oc3ccccc23)cc1OCC returned NR2E3 ag-1 inactive, PG9 Ab binder 23, NR1D1 modulator inactive, NR2E3 ag-2 inactive, PG9 binder conf 22 and PGV04 counter 33.
For O=C1C[C@H](c2ccc3ccccc3c2)N=C2N1/C(=C\c1ccccc1)[C@@H](c1ccccc1C(F)(F)F)N2Cc1ccc2c(c1)OCO2 the results were NR1D1 modulator inactive.
`COc1cc(C(=O)NC2CCCCN(Cc3ccc(Cl)cc3)C2=O)cc(OC)c1OC` (stereo not given) gave NR1D1 modulator inactive.
`C=CCN1[C@H](CO)[C@H](c2ccc(Br)cc2)[C@@H]1C#N` gave NR1D1 modulator inactive.
Screening COC(=O)c1cc2oc3ccccc3c2n1CC(=O)N1CCCc2ccccc21 returned NR2E3 ag-1 inactive, PG9 Ab binder 12, NR1D1 modulator inactive, NR2E3 ag-2 inactive, PG9 binder conf 12 and PGV04 counter 20.
For Cc1ccc(NC(=O)Cn2cc(S(=O)(=O)c3ccc(F)cc3)c(=O)c3cc(F)ccc32)cc1 the results were NR2E3 ag-1 inactive, PG9 Ab binder 24, NR1D1 modulator inactive, NR2E3 ag-2 inactive, PG9 binder conf 38 and PGV04 counter 44.
COc1ccc2cc(C#N)c(SCC(=O)N3CC(=O)Nc4ccccc43)nc2c1 was read as NR2E3 ag-1 inactive and NR2E3 ag-2 inactive.
`CC(=O)c1c(C)oc2ccc(N(C(=O)c3ccncc3)S(=O)(=O)c3ccccc3)cc12` gave NR2E3 ag-1 inactive, PG9 Ab binder inactive, NR1D1 modulator inactive and NR2E3 ag-2 inactive.
O=C1C(=O)N(CCN2CCOCC2)C(c2ccccc2)/C1=C(\O)c1ccc2c(c1)OCCO2 (stereo not given) was read as NR2E3 ag-1 inactive, PG9 Ab binder 15, NR1D1 modulator inactive, NR2E3 ag-2 inactive, PG9 binder conf 21 and PGV04 counter 23.
Screening CCOc1ccc(C)cc1-n1nc2ccccc2n1 returned NR2E3 ag-1 inactive, PG9 Ab binder inactive, NR1D1 modulator inactive and NR2E3 ag-2 inactive.
`O=C(O)CSc1c2c(nc3cc(C(=O)Nc4cccc(C(F)(F)F)c4)ccc13)CCC2` gave NR2E3 ag-1 inactive, PG9 Ab binder 16, NR1D1 modulator inactive, NR2E3 ag-2 inactive, PG9 binder conf 33 and PGV04 counter 54.
For CC(C)c1ccc(OCC(=O)NC(=S)Nc2ccc3c4c(cccc24)CC3)cc1 the results were NR2E3 ag-1 inactive, PG9 Ab binder 11, NR1D1 modulator inactive, NR2E3 ag-2 inactive, PG9 binder conf 11 and PGV04 counter 12.
CCc1c(C)nc2ccc(Br)cc2c1Cl was read as NR2E3 ag-1 inactive, PG9 Ab binder 9.3, NR1D1 modulator inactive, NR2E3 ag-2 inactive, PG9 binder conf 24 and PGV04 counter 26.
